These results are taken from ChEMBL document CHEMBL1134609, “Dinuclear alkyldiamine platinum antitumor compounds: a structure-activity relationship study” (J Med Chem, 2001).

Test [1] relates to L1210/2. The test can be described thus: Cytotoxicity in cisplatin-resistant L1210/2 cell lines. Format: functional, cell-based, Mus musculus. An outline of the steps:
(§1)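 Murine leukemia L1210/0 (wild-type) or L1210/2 (cisplatin-resistant) cells in McCoy's 5a + 10% FCS with penicillin/streptomycin; 5 × 10⁴ cells/mL pre-cultured 24 h at 37 °C, 5% CO2. Then treated with at least three platinum concentrations (fresh water stocks diluted in medium). Cells counted in a counting chamber after 72 h. IC50 = concentration reducing growth to 50% of control; each concentration tested in ≥2 independent experiments.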

For test [2], the system named is L1210. As to the kind of experiment: Cytotoxicity against L1210/0 cell line of murine leukemia. Format: functional, cell-based, Mus musculus. A digest of the protocol:
as §1

Test [3] in a line: Resistance factor was determined using the ratio of cytotoxicity of both the cell lines. Format: functional.

CISPLATIN [listing 1 of 2 here]: the results for the IC50 in test [1] and in test [2] were 4.6 µM and 1.5 µM, respectively. As for CISPLATIN [listing 2 of 2 here], the RF in test [3] turned out to be 3.1. Take TRANSPLATIN [listing 1 of 2 here]: the IC50 turned out to be 22 µM in test [1] and 15.7 µM in test [2]. Turning to TRANSPLATIN [listing 2 of 2 here], the RF in test [3] turned out to be 1.4.

One may read the IC50 as the concentration needed to halve the response being measured. The low end stands for higher potency, the high end for lower potency.
